Test results taken from paper PMC9732819 (ACS Chemical Neuroscience, 2022).

Assays:
potassium channel = conditions: read-out: in vitro IC50; electrophysiology; cited from earlier work
[1] = tested on: voltage-gated K^+ channels; test: Guo graphical comparison of regional VT between tracers in nonhuman primates; format: in vivo, rhesus macaques; conditions: for slope of VT correlation plot (Guo method; in vivo affinity ratio): both monkeys combined
Summary of the method: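 Per animal, regional VT of the test tracer (mean of two baseline scans) was regressed against regional VT of each reference 4-aminopyridine tracer. Linearity indicated a shared target, the y-intercept sign indicated relative signal-to-noise, and the slope with measured plasma-free fractions gave the in vivo affinity ratio. Pearson r was used, with Fisher-transformation t-distribution p-values for the regression and intercept.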

[2] = tested on: voltage-gated K^+ channels; test: dynamic brain PET imaging and pharmacokinetic modeling in nonhuman primates; format: in vivo, rhesus macaques
Summary of the method: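 Two male rhesus macaques (10 and 14 years; one with a prior craniotomy injury) each had two baseline scans. Tracer (291.5–330.1 MBq; 90.3–247.5 GBq/μmol) was infused over 3 min into the saphenous vein, followed by a saline flush, with 180 min list-mode PET/CT under isoflurane. Ten regional TACs were taken in MRI-template space. 1T and 2T models with metabolite-corrected input gave K1 and VT (AIC comparison), with Logan and MA1 also tested.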

[3] = arterial blood and radiometabolite analysis in nonhuman primates; format: in vivo, rhesus macaques
Summary of the method: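 Rhesus macaques were sedated with ketamine/xylazine IM and kept on isoflurane. Arterial blood was sampled manually via a posterior tibial catheter throughout PET to measure whole-blood and plasma radioactivity. Plasma from 3–120 min was filtered through a 10K filter (21 000 rcf, 8 °C, 15 min) and run on C18 radioHPLC in pH 12 phosphate/NaOH:MeCN 96:4 to obtain the parent fraction. Plasma-free fraction was measured in triplicate.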

[4] = tested on: voltage-gated K^+ channels; test: PET imaging and ex vivo γ counting of brain and blood in healthy rats; set-up: species or system Sprague Dawley rats
Summary of the method: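 Six–eight-week-old male and female Sprague Dawley rats received ~14.8 MBq tracer by tail vein, alone or with 5 mg/kg cold test compound (5–10 mg/kg in the ex vivo legend), in saline containing ≤10% […]. Rats underwent 60 min PET/CT under 2% isoflurane. Blood (cardiac puncture) and brain were then collected, weighed and γ-counted to give SUV ratios. Imaging used 4 rats; γ-counting used 15. Data are mean ± SD.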

whole brain SUV ([2]; monkey brain, 3 min)	K1 (rate constant for transfer from plasma to brain tissue) ([2]; monkey whole brain, 1T2k1v model) [mL/min/cc]	total volume of distribution (VT) ([2]; striatum, monkey 1, 1T2k1v) [mL/cc]	total volume of distribution (VT) ([2]; striatum, monkey 2, 1T2k1v) [mL/cc]	total volume of distribution (VT) ([2]; white matter, monkey 1, 1T2k1v) [mL/cc]	total volume of distribution (VT) ([2]; white matter, monkey 2, 1T2k1v) [mL/cc]	fraction unbound ([3]; male, rhesus monkey, arterial plasma)	time for WB to PL ratio to reach a plateau ([3]; monkey arterial blood) [min]	activity attributable to parent tracer in plasma (radioHPLC) ([3]; monkey arterial plasma, after 90 min) [%]	WB to PL radioactivity concentration ratio ([3]; monkey, 1 min postinjection, across all studies)	increase of whole brain to blood SUVR, coinjection group vs baseline group ([4]; 60 min, p = 0.017) [%]	time of peak radioactivity in the brain ([4]; PET brain time-activity curve) [min]	SMILES	IC50 (potassium channel) [µM]	slope of VT correlation plot (Guo method; in vivo affinity ratio) ([1]; vs [^11C]3MeO4AP, p < 0.0001)	intercept of Guo plot (relative specific binding) ([1]; vs [^11C]3MeO4AP, p = 0.31)	slope of VT correlation plot (Guo method; in vivo affinity ratio) ([1]; vs [^18F]3F4AP, p = 0.0001)	intercept of Guo plot (relative specific binding) ([1]; vs [^18F]3F4AP, p = 0.91)	visibility of minor focal brain lesion on PET images ([2]; monkey 2 (M2), craniotomy site)
												Cc1cnccc1N [3Me4AP, 3-methyl-4-aminopyridine]	40					
0.7	~0.035	4.67	4.68	3.61	3.78	0.94 ± 0.03	≤ 1	~90	1.28 ± 0.01	43	≤ 3	[11CH3]c1cnccc1N [[^11C]3Me4AP, 3-[^11C]Methyl-4-aminopyridine]		0.73	0.67	1.93	0.10	not visible
